Assay [1] has as its system Mycobacterium tuberculosis. Description: Antimycobacterial activity against Mycobacterium tuberculosis H37Rv assessed as growth inhibition after 45 days. It is filed as functional. The gist of the method: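 Canetti proportion method on Löwenstein–Jensen egg medium. Each compound was added as a sterile DMSO suspension/solution before coagulation (30 min at 85 °C) and tested at five concentrations. Tubes were inoculated with 10⁵ cells/ml and incubated 45 days at 37 °C. Colony counts were expressed as percent of drug-free control. MIC is the lowest concentration giving complete inhibition (0% growth).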

In assay [2] the test system is HEK-293T. The assay can be described thus: Cytotoxicity against HEK293T cells after 72 hrs by MTT assay. The conditions noted are these: Homo sapiens. It is filed as cell-based. In short, it runs like this: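 HEK 293T cells grown in RPMI-1640 with 10% heat-inactivated foetal calf serum and 2 mM L-glutamine, 37 °C, 5% CO2. Cells seeded at […] cells/ml, grown 24 h, then exposed 72 h to compounds serially diluted from fresh DMSO stocks (final DMSO ≤0.5%), ≥8 wells per concentration. MTT added for 4 h at 37 °C, formazan dissolved in 5% HCOOH/2-propanol, read at 580 nm. Survival expressed as % of untreated control; IC50 from sigmoidal curve fit.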

For 22 compounds, MIC and IC50 results are on record in ChEMBL document CHEMBL3259774, “Antimycobacterial activity of chiral aminoalcohols with camphane scaffold” (Eur J Med Chem, 2014).

In brackets after ≈: the same amount, converted by molar mass. Counter-ions that a name gives are not always drawn.

On to `CC1(C)[C@@H]2CC[C@@]1([C@H](O)CN1CCN(c3ccccc3F)CC1)C(=O)C2`, for which the MIC in assay [1] is 0.28 µM (≈ 0.101 µg/mL). The IC50 in assay [2] is 120 µM.

In the case of `CC(C)N(C[C@H](O)[C@]12CC[C@H](CC1=O)C2(C)C)C(C)C`, the MIC in assay [1] turned out to be 0.37 µM (≈ 0.104 µg/mL). In assay [2], this compound displayed an IC50 of 166 µM.

With `CC(C)N(C[C@@H](O)[C@]12CC[C@H](CC1=O)C2(C)C)C(C)C`, the MIC in assay [1] worked out at 10.7 µM (≈ 3 µg/mL).

With `CC1(C)[C@@H]2CC[C@@]1([C@@H](O)CN1CCCC1)C(=O)C2`, the minimal inhibitory concentration (MIC) in assay [1] was 19.9 µM (≈ 5 µg/mL).

As for `CC1(C)[C@@H]2CC[C@@]1([C@@H](O)CN1CCCCC1)C(=O)C2`, in assay [1], the MIC was found to be 0.38 µM (≈ 0.101 µg/mL). In assay [2], this compound came in with an IC50 of 143 µM.

With `CC1(C)[C@@H]2CC[C@@]1([C@H](O)CN1CCCCC1)C(=O)C2`, the MIC in assay [1] came to 18.8 µM (≈ 5 µg/mL).

As for `CC1CCN(C[C@H](O)[C@]23CC[C@H](CC2=O)C3(C)C)CC1`, the MIC in assay [1] was found to be 0.72 µM (≈ 0.201 µg/mL). This compound also displayed an IC50 in assay [2] of 158 µM.

Take `CC1CCN(C[C@@H](O)[C@]23CC[C@H](CC2=O)C3(C)C)CC1`: in assay [1], the MIC is 0.36 µM (≈ 0.101 µg/mL). Besides, the IC50 in assay [2] turned out to be 169 µM.

In the case of `CN1CCN(C[C@H](O)[C@]23CC[C@H](CC2=O)C3(C)C)CC1`, the MIC in assay [1] was 17.8 µM (≈ 5 µg/mL).

In the case of `CN1CCN(C[C@@H](O)[C@]23CC[C@H](CC2=O)C3(C)C)CC1`, the minimum inhibitory concentration (MIC) in assay [1] amounted to 17.8 µM (≈ 5 µg/mL).

In the case of `CC1(C)[C@@H]2CC[C@@]1([C@@H](O)CN1CCN(c3ccccc3)CC1)C(=O)C2`, the MIC in assay [1] amounted to 14.6 µM (≈ 5 µg/mL).

`CC1(C)[C@@H]2CC[C@@]1([C@H](O)CN1CCN(c3ccccc3)CC1)C(=O)C2`: in assay [1], the MIC amounted to 14.6 µM (≈ 5 µg/mL).

On to `CC1(C)[C@@H]2CC[C@@]1([C@@H](O)CN1CCN(c3ccccc3F)CC1)C(=O)C2`, for which the MIC in assay [1] was 0.28 µM (≈ 0.101 µg/mL). The compound further displayed an IC50 in assay [2] of 129 µM.

`CC1(C)[C@@H]2CC[C@@]1([C@@H](O)CN1CCN(c3ccc(F)cc3)CC1)C(=O)C2`: the minimum inhibitory concentration (MIC) in assay [1] was 0.28 µM (≈ 0.101 µg/mL). Moreover, half-maximal inhibition in assay [2] (IC50) required 82.2 µM.

Consider `CC1(C)[C@@H]2CC[C@@]1([C@H](O)CN1CCN(c3ccc(F)cc3)CC1)C(=O)C2`, for which the MIC in assay [1] was determined as 0.28 µM (≈ 0.101 µg/mL). The IC50 in assay [2] is 65.1 µM.

Consider `CC1(C)[C@@H]2CC[C@@]1([C@@H](O)CN1CCN(c3ccc(Cl)cc3)CC1)C(=O)C2`, for which, in assay [1], the MIC was 7.96 µM (≈ 3 µg/mL). The compound also came in with an IC50 in assay [2] of 8.6 µM.

Regarding `CC1(C)[C@@H]2CC[C@@]1([C@H](O)CN1CCN(c3ccc(Cl)cc3)CC1)C(=O)C2`, the MIC in assay [1] turned out to be 0.27 µM (≈ 0.102 µg/mL). It took 9.2 µM to reach half-maximal inhibition in assay [2] (IC50).

As for `CC1(C)[C@@H]2CC[C@@]1([C@@H](O)CN1CCOCC1)C(=O)C2`, the MIC in assay [1] amounted to 0.37 µM (≈ 0.0989 µg/mL). This compound also gave an IC50 in assay [2] above 200 µM.

In the case of `CC1(C)[C@@H]2CC[C@@]1([C@H](O)CN1CCOCC1)C(=O)C2`, the minimum inhibitory concentration (MIC) in assay [1] worked out at 18.7 µM (≈ 5 µg/mL).

For `CC1(C)[C@@H]2CC[C@@]1([C@@H](O)CN1CCSCC1)C(=O)C2`, the MIC in assay [1] came to 17.6 µM (≈ 5 µg/mL).

For the compound `CC1(C)[C@@H]2CC[C@@]1([C@H](O)CN1CCSCC1)C(=O)C2`, in assay [1], the MIC amounted to 17.6 µM (≈ 5 µg/mL).

With `CC[C@@H](CO)NCCN[C@@H](CC)CO` [ETHAMBUTOL HYDROCHLORIDE], the MIC in assay [1] turned out to be 7.22 µM.
